According to ChEMBL document CHEMBL1144735, “Design, synthesis, and evaluation of trifluoromethyl ketones as inhibitors of SARS-CoV 3CL protease” (Bioorg Med Chem, 2008):

Target: Replicase polyprotein 1a (Severe acute respiratory syndrome-related coronavirus, UniProt P0C6U8)
Assay: Inhibition of SARS-CoV 3CL protease
In short: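 Purified SARS-CoV 3CL protease (50 nM) with 6 μM fluorogenic substrate peptide in 20 mM Bis–Tris pH 7.0 at 25 °C. Initial velocities were read across inhibitor concentrations and fitted for IC50.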

| SMILES | IC50 [µM] |
| --- | --- |
| C[C@H](NC(=O)[C@@H](N)CCC(=O)O)C(=O)NCC(=O)C(F)(F)F | 50 |
| CC(C)C[C@H](NC(=O)OCc1ccccc1)C(=O)NC(Cc1ccccc1)C(=O)C(F)(F)F (mixture of isomers) | 15 |
| CC(C)C[C@H](NC(=O)[C@@H](NC(=O)[C@H](C)NC(=O)OCc1ccccc1)C(C)C)C(=O)N[C@@H](Cc1ccccc1)C(=O)C(F)(F)F (mixture of isomers) | 10 |
| CC(C)C[C@H](NC(=O)OC(C)(C)C)C(=O)NC(C)C(=O)C(F)(F)F (mixture of isomers) | 40 |
| CCCCCCCCC(=O)N[C@@H](CC(C)C)C(=O)NC(Cc1ccccc1)C(=O)C(F)(F)F (stereo partly drawn) | > 50 |
| CCCCCCCCCC(=O)N[C@@H](CC(C)C)C(=O)NC(Cc1ccccc1)C(=O)C(F)(F)F (mixture of isomers) | 50 |
| C[C@H](NC(=O)[C@H](CCC(=O)OC(C)(C)C)NC(=O)OC(C)(C)C)C(=O)NCC(=O)C(F)(F)F | 40 |
| O=C(N[C@@H](Cc1ccccc1)C(=O)NC(Cc1ccccc1)C(=O)C(F)(F)F)OCc1ccccc1 (mixture of isomers) | 20 |
